STAT1 activator: STAT1 signaling activators, primary screen, cell-based, HTS, luciferase reporter; NIH 3T3 STAT1-luciferase reporter, IFN-gamma, luminescence; 100% = IFN-gamma alone, no compound; activation (% of control), % at 5.5 µM; hit rate 2.6% among 200,000;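 active means activation above the screen-wide mean activation plus 3 SD, cut at about 130% in these data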;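 further: raw ratio to IFN-gamma control signal so 100% means no change and 0% no light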
FLuc inhib CS: firefly luciferase enzyme inhibitors, primary screen, artefact control for luciferase-based inhibitor screens, biochemical, luminescence, ATPLite; hit rate 1.5% among 200,000; 10 min; inhibition, % at 10 µM;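 active means inhibition above about 50% when tested at 10 µM, limit read from the data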
Target sequence (P08659 whole entry, looked up): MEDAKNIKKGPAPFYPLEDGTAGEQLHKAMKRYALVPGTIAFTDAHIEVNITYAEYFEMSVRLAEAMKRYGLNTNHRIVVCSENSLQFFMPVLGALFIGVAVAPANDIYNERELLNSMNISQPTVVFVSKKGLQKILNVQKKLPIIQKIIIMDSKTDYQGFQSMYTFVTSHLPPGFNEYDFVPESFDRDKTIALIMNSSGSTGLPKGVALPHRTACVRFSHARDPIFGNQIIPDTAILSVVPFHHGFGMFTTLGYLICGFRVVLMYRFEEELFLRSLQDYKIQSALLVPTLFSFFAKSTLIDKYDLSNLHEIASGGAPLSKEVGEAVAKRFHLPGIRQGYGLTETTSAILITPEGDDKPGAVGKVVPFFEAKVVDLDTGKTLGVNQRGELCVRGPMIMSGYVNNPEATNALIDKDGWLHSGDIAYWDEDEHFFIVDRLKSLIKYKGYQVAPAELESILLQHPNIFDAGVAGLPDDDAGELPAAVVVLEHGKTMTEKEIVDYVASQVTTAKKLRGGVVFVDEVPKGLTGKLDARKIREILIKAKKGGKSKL
STAT3 act: IL-6 driven STAT3 reporter potentiators, primary screen, U3A cells, luciferase, luminescence, MLSCN library; IL-6 STAT3-luciferase reporter; 100% = signal with IL-6 EC80 alone; activation (% of control), % at 5.6 µM; hit rate 0.91% among 190,000; AID 871, 2007;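 active means activation above the screen-wide mean of compound activation plus 3 SD, cut at about 130% in these data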;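 further: 0% = background luminescence of wells with medium and substrate only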
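Test system: STAT3-luciferase reporter U3A cells; Detection: reporter luminescence signal; Times: 1 h compound pre-exposure, 6 h IL-6 stimulation, 37 °C; Benchmarks: IL-6-only high control; Also added: IL-6 stimulus at 33 ng/mL final.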
FLuc stim CS: FLuc activators, initial screening, artefact control for FLuc-dependent activation tests, biochemical, ATPlite luminescence. Luciferin 4-monooxygenase (Photinus pyralis), P08659. activation factor at 10 µM. AID 1027, 2008. 200,000 tested, under 10 active. ATPlite luciferase biochemical, 10 min; 0 = ATP-free wells, 1 = DMSO control;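 active means luciferase activation factor, scaled between plate controls, of at least 2 with compound at 10 µM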
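test system = cell-free luciferase reagent | medium = PBS as buffer for the ATP substrate | dosing = test compounds dosed from 2 mM stocks in 100% DMSO | incubation = 10 min at ambient temperature | detection = luminescence measurement of luciferase light output | benchmarks = low control with PBS replacing ATP, high control enzyme plus ATP without compound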
STAT3 blocker: IL-6 driven STAT3 reporter inhibitors, primary screen, U3A cells, luciferase, luminescence, MLSCN library; IL-6 STAT3-luciferase reporter; host cell line lacks STAT1; inhibition, % at 5.5 µM; hit rate 0.89% among 190,000; AID 862, 2007;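 active means inhibition above the mean inhibition across all screened compounds plus 3 SD, cut at about 44% in these data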;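 further: 0% = DMSO only wells and 100% = 100 µM nifuroxazide control wells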
STAT1 inh-1: STAT1 signaling inhibitors, primary screen, cell-based, HTS, luciferase reporter | AID 920, 2007 | hit rate 0.35% among 200,000 | inhibition, % at 5.5 µM | NIH 3T3 STAT1-luciferase reporter, IFN-gamma, luminescence;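 active means inhibition above a set limit, the mean inhibition across all tested compounds plus 3 SD, cut at about 34% in these data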;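 further: 0% = IFN-gamma with DMSO and 100% = IFN-gamma with 300 µM nifuroxazide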
STAT1 inh-2: STAT1 signaling inhibitors, confirmation, cell-based, HTS, luciferase reporter; inhibition, % at 5.5 µM; shares compounds with STAT1 inh-1; hit rate 55% among 200; NIH 3T3 STAT1-luciferase reporter, IFN-gamma, luminescence;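 active means triplicate mean inhibition exceeding the hit cutoff computed for the primary STAT1 screen, cut at about 35% in these data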;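 further: 0% = DMSO with IFN-gamma and 100% = 300 µM nifuroxazide with IFN-gamma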
NFkB inh: NF-kB reporter inhibitors, TNF-alpha stimulated, counter-screen for STAT1 inhibitor project, cell-based, HEK293T, luciferase luminescence; shares compounds with STAT1 inh-1; TNF-alpha induced; inhibition, % at 5.7 µM; hit rate 30% among 200; AID 1303, 2008;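 active means inhibition above the mean of solvent-only control wells plus 3 SD of those wells, cut at about 15% in these data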;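 further: 0% = DMSO with TNF-alpha and 100% = MG-132 control with TNF-alpha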
STAT3 inh STAT1c: STAT3 reporter inhibition by STAT1 hits, counter-screen for STAT1 inhibitor project, U3A cells, luciferase, luminescence, triplicate | shares compounds with STAT1 inh-1 | IL-6 STAT3 luciferase reporter; cells lacking STAT1 | inhibition, % at 5.7 µM | hit rate 20% among 200 | AID 1310, 2008;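 active means inhibition above the mean of solvent-only control wells plus 3 SD, set per campaign, cut at about 25% in these data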;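 further: 0% = IL-6 plus DMSO and 100% = IL-6 plus nifuroxazide control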
Starred values were filed as active, the others as inactive; x = no result shown. Sampled rows, rich in hits. Any-hit rate of the full collection: about 4.9%.

SMILES | STAT1 activator | FLuc inhib CS | STAT3 act | FLuc stim CS | STAT3 blocker | STAT1 inh-1 | STAT1 inh-2 | NFkB inh | STAT3 inh STAT1c
Clc1ccc(C[n+]2cc(-c3ccccc3)n3c2CCCCC3)c(Cl)c1 | 63 | -3 | 79 | 1 | 26 | 40* | 28 | -9 | 26*
CC(=O)Nc1ccc(C(=O)OCc2ccccc2Cl)cc1 | 119 | -3 | 90 | 1 | 8 | -21 | x | x | x
Cc1ccc(C(=O)N/N=C/C2=Cc3ccccc3OC2C)cc1 (stereo not given) | 99 | 40 | 112 | 0.6 | -10 | 1 | x | x | x
COc1cccc(C2c3[nH]c4ccccc4c3CCN2CCCn2cccn2)c1 (stereo not given) | 90 | -5 | 132 | 1 | -31 | 9 | x | x | x
Nc1ccc(-c2nc3c(Cl)cc(N)cc3[nH]2)cc1 | 62 | 31 | 79 | 0.7 | 26 | 41* | 30 | 35* | 28*
Cc1ccc(C(=O)NC(=S)Nc2ccc(-c3ccc(CO)o3)cc2)cc1 | 41 | 0 | 95 | 1 | 7 | 64* | 26 | -8 | -2
COCCCNCC(O)C(F)(F)F (stereo not given) | 107 | -8 | 107 | 1.1 | -4 | -9 | x | x | x
CCOC(=O)C(=CNc1cc(C)nn1-c1ccccc1)C(=O)OCC | 52 | -1 | 92 | 1 | 12 | 52* | 46* | 0 | 6
O=S(=O)(CC(CN1CCCCC1)N1CCCCC1)c1ccc2ccccc2c1 (stereo not given) | 65 | 2 | 104 | 1 | 2 | 35* | 15 | -3 | -50
O=C(CN1CCOCC1)Nc1ccc(-c2nc3ccccc3[nH]2)cc1 | 121 | 23 | 101 | 0.8 | 3 | -23 | x | x | x
CCOC(=O)N1CCN(C(=O)c2ccc3c(=O)n(-c4ccccc4F)c(=S)[nH]c3c2)CC1 | 63 | -6 | 89 | 1.1 | 17 | 40* | 13 | -12 | 0
CN(C)/C=C/C(=O)c1ccc(Br)s1 | 117 | 4 | 90 | 1 | 16 | -20 | x | x | x
CCOC(=O)N1CCN(C(=O)c2ccc(-n3c(=S)[nH]c4ccccc4c3=O)cc2)CC1 | 49 | -10 | 86 | 1.1 | 20 | 60* | 48* | 8 | 9
O=C(C1CCC(CNS(=O)(=O)c2cccc3nsnc23)CC1)N1CCN(c2ccccn2)CC1 (stereo not given) | 66 | -8 | 96 | 1.1 | 7 | 35* | 25 | -3 | 7
CC1=NC(=O)C(N=Nc2ccccc2C(=O)O)N1c1ccccc1 (stereo not given) | 39 | 10 | 103 | 0.9 | 0 | 65* | 50* | 16* | -8
CCOC(=O)c1cc(C)sc1NC(=O)c1ccc(Cl)s1 | 100 | -4 | 91 | 1 | 13 | 0 | x | x | x
CC(=O)OCC(=O)Nc1c(C)cccc1C | 102 | -5 | 108 | 1 | 0 | -4 | x | x | x
COc1ccc(CNC(=O)C(c2ccc(C)cc2)N(Cc2cccs2)C(=O)c2ccc3c(c2)OCCO3)cc1 (stereo not given) | 65 | -7 | 96 | 1.1 | 11 | 38* | 23 | -7 | -5
COCC(C)NC(=O)CCS(=O)(=O)c1nc(-c2ccc(OC)cc2)cc(C(F)(F)F)n1 (stereo not given) | 61 | -12 | 97 | 1.1 | 8 | 43* | 51* | -1 | 9
Cc1cc(NC(=O)CCCS(=O)(=O)c2nc(-c3cccs3)cc(C(F)(F)F)n2)no1 | 57 | -2 | 90 | 1 | 16 | 47* | 48* | -5 | 3
CC(C)(C)C1CCc2c(sc(NC(=O)c3cccs3)c2C(N)=O)C1 (stereo not given) | 51 | 58* | 94 | 0.4 | 8 | 54* | -58 | -6 | -21
CCOC(=O)c1cc2c(=O)n3ccccc3nc2n(Cc2ccco2)c1=NC(=O)c1ccc(OC)cc1OC | 44 | -3 | 83 | 1 | 23 | 60* | 22 | 10 | 25*
CN(C)N1C(=O)CC(N2CCCCC2)C1=O (stereo not given) | 99 | -11 | 103 | 1.1 | 9 | 0 | x | x | x
O=C(Oc1ccc(C(=S)N2CCC(O)CC2)cc1)c1ccc(Cl)cc1 | 119 | 17 | 91 | 0.8 | 21 | -21 | x | x | x
COc1ccc(NC(=O)c2ccc(Br)o2)cc1 | 122 | 46 | 84 | 0.5 | 16 | -25 | x | x | x
SMILES | STAT1 activator | FLuc inhib CS | STAT3 act | FLuc stim CS | STAT3 blocker | STAT1 inh-1 | STAT1 inh-2 | NFkB inh | STAT3 inh STAT1c
Cc1ccc(N(C(=O)Cn2nnc3ccccc32)C(C(=O)NCc2ccccc2)c2ccccn2)cc1 (stereo not given) | 102 | 0 | 109 | 1 | -10 | -2 | x | x | x
Cc1sc(-c2ccncc2)nc1OC(=O)c1ccc(F)cc1F | 51 | -1 | 98 | 1 | 4 | 51* | 27 | 10 | 7
CC1(C)Cc2c(ccc3ccccc23)C2=C(C(=O)N3CCCC3)C(=O)C(=O)N21 | 61 | -2 | 96 | 1 | 6 | 41* | 41* | 5 | 0
O=C(NCc1ccccc1)c1ccc(OC2CSC2)cc1 | 106 | 3 | 100 | 1 | 4 | -8 | x | x | x
Cc1ccc(/C=C2\SC(=S)N(CCCC(=O)Nc3ccccn3)C2=O)cc1 | 65 | 0 | 65 | 1 | 43 | 38* | 40* | 44* | 46*
CCN(CC)S(=O)(=O)c1ccc(N2CCOCC2)c(NC(=O)c2cc(-c3ccccn3)nc3ccccc23)c1 | 38 | -3 | 92 | 1 | 17 | 66* | 46* | -3 | 19
CCCn1c(NC(=O)c2ccc(C)cc2)nc2ccccc21 | 114 | -1 | 104 | 1 | 0 | -15 | x | x | x
CCOC(=O)CS(=O)(=O)c1nc(-c2ccc(F)cc2)cc(C(F)(F)F)n1 | 67 | -4 | 98 | 1 | 9 | 34* | 46* | 22* | 13
CSc1nnc(-c2ccco2)c(-c2ccco2)n1 | 99 | 4 | 105 | 1 | -3 | 1 | x | x | x
COc1ccc2oc(=O)c(-c3nnc(N)s3)cc2c1 | 120 | 11 | 108 | 0.9 | -1 | -22 | x | x | x

From PubChem
